ChEMBL document CHEMBL4513216, “Probing the Open Global Health Chemical Diversity Library for Multistage-Active Starting Points for Next-Generation Antimalarials” (ACS Infect Dis, 2020)

Test: Toxicity liver stage against HepG2, at 10uM
Type: cell-based
Set-up: test concentration 10 uM, cell line HepG2-A16-CD81EGFP
Conditions: human, HepG2-A16-CD81EGFP cells; read-out: INHIBITION
How it was run: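 Uninfected HepG2-A16-CD81EGFP cells, 3 × 10^3 per well, 1536-well, plated on prespotted compound at 10 μM final, parasite-free screening media added to match infected plates; puromycin 10 μM positive, DMSO 0.5% negative; run in parallel with 48 h PbLuc assay at 37 °C, 5% CO2; viability by CellTiter-Glo luminescence, normalized to controls.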

SMILES | cytotoxicity at 10 µM [%]
CCn1ncc2c1CN(CCc1cccc(Cl)c1)CC2COC (stereo unspecified) | -98.4
NC(=O)c1ccc(S(=O)(=O)NC(=O)COc2ccc3c(c2)CCC3)cc1 | -2.27
COc1ccccc1C1SCC(=O)Nc2c1c(=O)[nH]n2C1CCCCC1 (stereo unspecified) | -1.2
O=C(c1cccnc1)N1CCC2(CNS(=O)(=O)c3cnccc3O2)C1 (stereo unspecified) | 15.7
CC(C)CCNC(=O)c1cccnc1Oc1cccnc1 | -0.379
CN(C)CCOCc1ncn2c1CN(c1ncc(F)cn1)CCC2 | 15
CN(C)CCN1C[C@@H]2CN(C(=O)C3CC=CC3)C[C@@H]2C1=O | -1.34
Cc1cccnc1CN1CCN(C(=O)c2ccn(C(C)(C)C)c2)CC1 | 11
N#Cc1c(Cl)nsc1NCc1cccnc1OC1CCCC1 | 27.1
Cc1cc(C(=O)Nc2nc3c(s2)CN(S(=O)(=O)C2CC2)CC3)c(C)o1 | 22.7
c1ccc(CN2CCN3C[C@H](Oc4cncnc4)C[C@H]3C2)nc1 | -99.8
Cc1noc(C(C)NC(=O)[C@@H](C)NC(=O)OC(C)(C)C)n1 (stereo partly specified) | 5.81
Cc1ccccc1-c1cncc(C2CCN(Cc3cnn(C)c3)CC2)n1 | -30.6
Cc1nc([C@H]2C[C@@H]3CCN(C(=O)c4ccnnc4)C[C@H]3O2)sc1C | 1.01
COc1cccc2ccn(CCC(=O)N3CCCC(C(=O)O)C3)c12 (stereo unspecified) | -9.42
CCN(CC1CC1)C(=O)NCc1nnc2n1CCC2 | -13.2
COc1ccc(CN2CC(O)CN(C(=O)OCC(C)C)CC2=O)cc1 (stereo unspecified) | -7.34
OC1CCCN(CCNc2ncc(Cl)cc2F)C1 (stereo unspecified) | 8.81
CN(Cc1cccnc1)[C@@H]1CN(C(=O)c2ccoc2)[C@@H]2CCCO[C@H]12 | -1.81
O=S(=O)(CCN1CCCCC1Cn1cncn1)c1ccccc1 (stereo unspecified) | 10.4
CCNC(=O)N1CCc2ccc(NC(=O)C(C)c3ccsc3)cc21 (stereo unspecified) | -3.41
CN(CC(N)=O)C(=O)c1csc(Br)c1 | 3
COc1c(C2CCCN2C(=O)c2ccc(O)nc2)c(C)nn1C (stereo unspecified) | 2.63

SMILES | cytotoxicity at 10 µM [%]
O=C(CN1CCOC(CNc2cccnn2)C1)NCc1ccccn1 (stereo unspecified) | -0.945
c1ccc(C2Cn3ccnc3CN2Cc2ncc[nH]2)cc1 (stereo unspecified) | -2.8
COc1ccc(-n2cnc(Cl)c2CO)cc1 | 2.49
CCCNC(=O)CCOc1cccc(F)c1 | 4.75
CC1CCc2nc(O)c(C(=O)NCCCN3CCN(C)CC3)cc2C1 (stereo unspecified) | -11.6
CC(=O)N1CCN(C(=O)CCCc2nc(C(C)C)no2)CC1 | -9.34
COc1ccc(OCC2CCCN(c3nc(CO)cs3)C2)cc1 (stereo unspecified) | -0.715
COc1ccccc1C(O)CNC(=O)Nc1cccnc1OC (stereo unspecified) | -14.7
CC(C)C[C@H](NC(=O)Nc1ccc(F)c(Cl)c1)C(=O)O | -43
COc1coc(CN2CCCC(CCc3ccccc3F)C2)cc1=O (stereo unspecified) | -1.62
COc1ccc(COCC(O)CNC(=O)c2cccc(OC)c2)cc1 (stereo unspecified) | -9.05
Cc1cc(C(=O)N2CCOC[C@H](Oc3cnccn3)C2)c(C(F)(F)F)o1 | -1.13
COc1ccc(OC)c(C2CCN(CC(C)(C)N3CCOCC3)C2)c1 (stereo unspecified) | -0.359
CSCCC(=O)N1CCC(c2nccn2CCN(C)C)CC1 | -4.17
NC(=O)[C@@H]1Cc2ccccc2CN1S(=O)(=O)N1CCCCCC1 | 15.6
Cc1ccc(CN(C)C(=O)c2ccc(NC3CC3)nc2)o1 | -5.57
Cc1ccc(-c2noc([C@@H]3Cc4nc[nH]c4CN3)n2)cc1 | 0.676
CC(=O)N1CCC2(CC1)CN(C(=O)[C@@H]1CSCN1)c1ccc(Cl)cc12 | -1.91
O=C(Nc1cnccn1)[C@H]1COC[C@H]2CN(C3CCCC3)C[C@H]21 | -20.4
CN(C)c1nc2c(c(N3CCC(O)CC3)n1)CN(CC1CCNC1)CC2 (stereo unspecified) | -10.5
CC(Cn1cccn1)NC(=O)NCCc1cnn(C)c1 (stereo unspecified) | -0.0611
Cc1cnn(C2CCCN(C(=O)c3sccc3C#N)C2)c1 (stereo unspecified) | 0.736
CCN1CCCCC1C(=O)N1CCN(C(=O)OC)CC1 (stereo unspecified) | -4.81

SMILES | cytotoxicity at 10 µM [%]
Cc1cc(CN(C)C(=O)C(c2ccccc2F)N(C)C)ccn1 (stereo unspecified) | 2.78
COc1cccc(CN(C(=O)NC2CC2)C2CCC(O)CC2)c1 (stereo unspecified) | 6.8
CCOC(=O)N1CCN(c2nc(NCCCO)c3ccccc3n2)CC1 | -9.21
Cc1nc(NC2CCCCC2)cc(C2CCCNC2)n1 (stereo unspecified) | -30.3
CCOc1ccc(NC(=O)c2cnc(N3CCCC3)nc2C)cc1 | -7.81
CC(NC(=O)C1CC1)c1cc(O)nc(-c2cccnc2)n1 (stereo unspecified) | 2.67
CCOc1cc(C)nc(N2CCN(C(=O)c3ccncc3)CC2)n1 | 3.12
CC(C)N(C(=O)Cn1cc(Cl)cn1)c1ccccc1 | -1.18
Cc1nn(C)c(Oc2ccc(Cl)cc2)c1CN1CCC(CN)C1 (stereo unspecified) | -7.52
c1cc(-c2noc(CN3CCn4c(nnc4C4CC4)C3)n2)cs1 | -7.07
Cn1nc2c(cc1=O)CN(Cc1coc(-c3ccccc3)n1)CC2 | -4.5
COCCN1CCO[C@H]2CN(Cc3cc[nH]n3)C[C@H]21 | -105
CCSc1ccccc1C(=O)NCCn1nc(C(F)(F)F)n(C)c1=O | 6.83
CC(=O)N1N=C(c2cccs2)OC1C(=O)Nc1ccc(C)cc1 (stereo unspecified) | -4.14
CC1=C[C@@H](CC#N)[C@H](C(C)C)C[C@H]1CC(=O)N1CCN(CCO)CC1 | 4.62
CCOC1CCCN(C(=O)c2ccccc2NCc2cccnc2)C1 (stereo unspecified) | 0.595
O=C1N(CC2CCCC2)CCC12CCN(c1ncc(F)cn1)CC2 | 11.2
CN(C)C(C(=O)N1CCSCC1)c1ccccc1F (stereo unspecified) | 0.32
CCC1CC(=O)NCc2nc3sc(C)cn3c21 (stereo unspecified) | 5.27
COc1cccc(OCC(=O)Nc2cc(C)cnc2OC)c1 | -11.4
C[C@@H]1CN(C(=O)c2ccsc2)C[C@]12CCN(c1ccsc1)C2=O | 1.88
Cc1csc(N2CCN(C(=O)C3(C#N)CCCC3)CC2)n1 | -12.6
CCS(=O)(=O)N1CCc2nnc(CN(C)C(C)C)n2CC1 | 0.872

SMILES | cytotoxicity at 10 µM [%]
CS(=O)(=O)N1CCCn2nc(CNc3cc(C#N)ccn3)cc2C1 | -8.5
Clc1ccccc1CN1CCc2nc(C3CCNCC3)ncc2C1 | -36.6
CCCNC(c1cccnc1)c1ccc(F)cc1F (stereo unspecified) | -2
Cc1ccc(NC(=O)NCC2(N3CCOCC3)CCSC2)c(C)c1 (stereo unspecified) | 1.15
CCC(CO)N(Cc1ccc(C(=O)O)cc1)Cc1ccsc1 (stereo unspecified) | 2.17
COCCn1cnnc1CN(C)c1nc(N)ncc1C | -7.85
CN(C)CCO[C@H]1CN(C(=O)c2cccs2)[C@@H]2COC[C@H]12 | -3.83
CCn1ccnc1CN1CCCN(CC2CC2)C(C(C)C)C1 (stereo unspecified) | 2.63
CC(C)C1CN(c2cccc(C#N)n2)CCCN1CC1CC1 (stereo unspecified) | -6.55
CN(C)c1nccc(CNS(=O)(=O)c2cc(Cl)cc(Cl)c2)n1 | -138
CCN(Cc1noc(CC(C)C)n1)Cc1cc2ccc(F)cc2[nH]c1=O | 3.34
O=C(c1ccnc(NC2CC2)c1)N1CCCC1c1cccc(Br)c1 (stereo unspecified) | -6.58
Cc1cccc(-c2ncc(CNC(C)Cc3ccncc3)cn2)c1 (stereo unspecified) | -8.18
CCCn1nc(C(=O)NC2(c3ccc(Cl)cc3)CCCC2)ccc1=O | 9.46
CCN(C(=O)CN1CCC(c2n[nH]c(C3CC3)n2)CC1)C1CC1 | -2.07
CO[C@@H]1CCN(S(=O)(=O)c2cccnc2)[C@@H]2CN(CC3CC3)C[C@@H]21 | -65.7
COCc1nc(C2CCN(Cc3ncc[nH]3)CC2)no1 | -23.1
CCc1ncnc2c1CCN(CC(=O)N(C)C)CC2 | -106
COCC(C)NC(=O)CCCn1cnc2ccccc2c1=O (stereo unspecified) | 8.43
O=C(O)C1(Cc2ccc(Cl)cc2)CCN(c2ncccc2F)CC1 | -1.29
CN(C)C(=O)N1CCN(C)c2ncccc2C1 | -4.14
COc1cccc([C@H]2CN(C(=O)c3ccccc3)[C@@H]3CCCN[C@H]23)c1 | -25.9
COc1ccc(CN2CC[C@H]3[C@H](CO[C@H]3CNC(=O)N(C)C)C2)cc1 | 6.96

SMILES | cytotoxicity at 10 µM [%]
COCC(=O)N1CCCN(C(=O)C2Cc3ccccc3CN2C)CC1 (stereo unspecified) | 4.28
CC(C)CN(Cc1cnn(C)c1)C(=O)C1COc2ccccc2C1 (stereo unspecified) | 0.956
COCCCNC(=O)Cn1c(-c2cccc(Cl)c2)nc(C)cc1=O | -8.41
CC(C)(C)c1n[nH]c(C2CN(Cc3ncc[nH]3)CCO2)n1 (stereo unspecified) | 3.01
CC(C)C1CN(Cc2nccn2C(C)C)CCC(=O)N1CC1CC1 (stereo unspecified) | -11
CCCn1[nH]c(CNc2ccccc2)nc1=O | 9.98
CC1CN(c2ncnc3ccccc23)CCO1 (stereo unspecified) | 23.6
CC(C)CC(=O)N1CC(=O)c2sc(Nc3ccc(C#N)cc3)nc2C1 | -0.279
CCn1c(C(=O)N2CCCN(CC(N)=O)CC2)cc2ccccc21 | -4.77
Cc1cc(S(=O)(=O)N2CCC(S(C)(=O)=O)CC2)ccc1F | 6.25
Cc1csc(NC(=O)CN2CCC(c3ccnn3CCO)CC2)n1 | 5.03
O=C(O)CCc1cn(C2CCN(c3ncccc3Cl)CC2)nn1 | -49.3
CNC(=O)C1(C)CN(Cc2cn(C)c3ccc(F)cc23)CCO1 (stereo unspecified) | 0.187
COC(=O)[C@H]1C[C@@H](O)CCN1S(=O)(=O)c1cc(Cl)ccc1OC | 5.1
CCN(C(=O)c1cc(C)oc1C)C1CC1 | -5.89
CN1CC(Oc2ccc(Cl)cc2)=NC(SCC(=O)Nc2ccccc2)=N1 | -0.943
CNS(=O)(=O)c1c(C)sc2ccccc12 | 4.18
COCC(=O)N1CCC2(CCc3ccc(F)cc32)CC1 | -148
CN(CCNC(=O)NCc1ccncc1)C1CCCC1 | -2.95
